Common to all, as to type: functional, cell-based
The test system of one experiment is A549. The experiment is described as follows: Cytotoxicity against human A549 cells assessed as reduction in cell viability after 72 hrs by MTT assay. The settings on record: A549, 72 h. In a few lines:
(§1)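 Human cancer cells grown in 96-well plates and exposed for 72 h at 37 °C under 5% CO2. Survival rates read by MTT assay, with doxorubicin as positive control. IC50 reported as the mean of triplicate determinations.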
For orientation: Formazan colour is commonly taken as a measure of viable cells.

In the next experiment the test system is HCT-116. Description: Cytotoxicity against human HCT116 cells assessed as reduction in cell viability after 72 hrs by MTT assay. The settings on record: HCT-116, 72 h. In a few lines:
as §1

Another experiment relates to MDA-MB-231. Description: Cytotoxicity against human MDA-MB-231 cells assessed as reduction in cell viability after 72 hrs by MTT assay. The settings on record: MDA-MB-231, 72 h. The gist of the method:
as §1

The subject of a further experiment is BEL-7404 tumor cell line. Description: Cytotoxicity against human Bel7404 cells assessed as reduction in cell viability after 72 hrs by MTT assay. The settings on record: BEL-7404, 72 h. In a few lines:
as §1

pIC50: −log10 of the molar value.

`C/C=C(/C)C(=O)O[C@H]1[C@@H](O)[C@@H]2[C@H](OC(=O)[C@H]2COC)[C@@H](OC(=O)C(C)C)[C@@](C)(O)C(=O)CC[C@H]1C`: the pIC50 was < 4.00 in the experiment on A549, 4.30 in the experiment on HCT-116, < 4.00 with MDA-MB-231 and 4.14 with BEL-7404 tumor cell line.
For `C/C=C(/C)C(=O)O[C@@H]1[C@H]2OC(=O)[C@@H](COC)[C@@H]2[C@H](O)[C@H](OC(=O)CC(C)C)[C@H](C)CCC(=O)[C@]1(C)O`, the pIC50 in the experiment with A549 was < 4.00; in the experiment on HCT-116, 4.15; in the experiment on MDA-MB-231 it was < 4.00; in the experiment on BEL-7404 tumor cell line, 4.10.
As for `C=C1C(=O)O[C@H]2[C@H]1[C@H](O)[C@H](OC(=O)/C(C)=C\C)[C@H](C)CCC(=O)[C@](C)(O)[C@@H]2OC(=O)C(C)C`, the pIC50 with A549 was 4.92; in the experiment with HCT-116, 6.06; with MDA-MB-231, 5.69; in the experiment with BEL-7404 tumor cell line it was 5.74.
Taken in the same sequence, the figures for `C=C1C(=O)O[C@H]2[C@H]1[C@@H](O)[C@]1(O)O[C@@H](C[C@H]1C)C[C@](C)(O)[C@@H]2OC(=O)C(C)C` were < 4.00, < 4.00, < 4.00 and 4.09.
With `C=C1C(=O)O[C@H]2[C@H]1[C@H](O)[C@]1(O)O[C@@H](C[C@H]1C)C[C@](C)(O)[C@@H]2OC(=O)/C(C)=C\C`, the negative logarithm of the IC50 (pIC50) in the experiment on A549 was < 4.00; in the experiment with HCT-116, 4.43; in the experiment with MDA-MB-231, < 4.00; with BEL-7404 tumor cell line, 4.16.
Take `C=C1C(=O)O[C@H]2[C@H]1[C@H](OC(=O)C(C)C)C(=O)[C@H](C)CCC[C@](C)(O)[C@@H]2OC(=O)C(C)C`: the negative-log IC50 (pIC50) in the experiment with A549 was 4.52; in the experiment with HCT-116, 5.58; with MDA-MB-231, 5.13; in the experiment with BEL-7404 tumor cell line, 5.14.
`C=C1C(=O)O[C@H]2[C@H]1[C@H](OC(=O)/C(C)=C\C)C(=O)[C@H](C)CCC[C@](C)(O)[C@@H]2OC(=O)C(C)C` (relative stereo): the pIC50 is 4.74 with A549, 5.26 in the experiment with HCT-116, 5.12 in the experiment on MDA-MB-231 and 5.13 in the experiment on BEL-7404 tumor cell line.
For `C=C1C(=O)O[C@H]2[C@H]1[C@@H](O)[C@]1(O)O[C@@H](C[C@H]1C)C[C@](C)(O)[C@@H]2OC(=O)/C(C)=C\C` (relative stereo), the negative logarithm of the IC50 (pIC50) was < 4.00 with A549, < 4.00 in the experiment with HCT-116, < 4.00 in the experiment on MDA-MB-231 and 4.25 in the experiment on BEL-7404 tumor cell line.
For the molecule `C/C=C(/C)C(=O)O[C@H]1[C@@H](O)[C@@H]2[C@H](OC(=O)[C@H]2COC)[C@@H](OC(=O)/C(C)=C\C)[C@@](C)(O)C(=O)CC[C@H]1C` (relative stereo), the pIC50 with A549 was < 4.00; with HCT-116 it was 4.44; with MDA-MB-231, < 4.00; in the experiment on BEL-7404 tumor cell line, 4.06.
Take `C/C=C(/C)C(=O)O[C@H]1[C@@H](O)[C@@H]2[C@H](OC(=O)[C@H]2COC)[C@@H](OC(=O)C(C)CC)[C@@](C)(O)C(=O)CC[C@H]1C` (relative stereo): the negative logarithm of the IC50 (pIC50) in the experiment on A549 was 4.04; with HCT-116, 4.24; with MDA-MB-231 it was < 4.00; in the experiment with BEL-7404 tumor cell line it was 4.20.
Regarding `COc1cccc2c1C(=O)c1c(O)c3c(c(O)c1C2=O)C[C@@](O)(C(=O)CO)C[C@@H]3O[C@H]1C[C@H](N)[C@H](O)[C@H](C)O1` [DOXORUBICIN], the pIC50 in the experiment with A549 is 7.82; in the experiment on HCT-116, 8.15; in the experiment with MDA-MB-231, 6.89; in the experiment with BEL-7404 tumor cell line it was 6.89.

Usually pIC50 stands for the IC50 on a negative log10 scale, so that one unit is a factor of ten.

Values taken from ChEMBL document CHEMBL4041470, “Isolation, Structure Elucidation, and Absolute Configuration of Highly Oxygenated Germacranolides from Carpesium cernuum” (J Nat Prod, 2016).
